Experimental data: paper PMC7413294 (Heterocycles, 2019)
Several values for one entry are separate records, joined by “and”; a condition that tells them apart may be missing. Identical values can stand only once. Like-named read-outs stand apart in the source and are kept apart here.

Legend:
T-Cav3.2-channel = T-Cav3.2-channel (Mus musculus, UniProt O88427); experiment: Whole-cell patch clamp inhibition of T-Cav3.2 channel in mouse DRG neurons; assay type: cell-based
Procedure, shortened: (§1)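 Lumbar DRG neurons from 1–6 month-old C57 mice, digested in HBSS with 1 mg/mL collagenase and 0.5 mg/mL trypsin (35°C, 45–50 min). Neurons triturated, plated on poly-L-ornithine coverslips and kept in modified Krebs solution at 21°C. Whole-cell voltage clamp at room temperature. Compound applied by rapid local solution exchange; currents normalized to control to give % inhibition; sigmoidal dose-response fits.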

Na-channel = experiment: Whole-cell patch clamp inhibition of Na-channel in mouse DRG neurons; assay type: cell-based; details: for IC50: read-out: IC50, Na- channel in DRG neurons
Procedure, shortened: as §1

K-channel = experiment: Whole-cell patch clamp inhibition of K-channel; assay type: cell-based; details: mouse DRG neurons
Procedure, shortened: as §1

[1] = target: Cav3.2 channels expressed in HEK-293 cells (Homo sapiens, UniProt O95180); experiment: Whole-cell patch clamp inhibition of Cav3.2 channels expressed in HEK293 cells; assay type: cell-based
Procedure, shortened: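 Tetracycline-inducible HEK293 line, G418-selected, reseeded on poly-D-lysine coverslips; Cav3.2 induced after 24 h with 1 µg/mL tetracycline. Whole-cell voltage clamp at room temperature. External solution: choline-Cl/TEA-Cl with 2 mM CaCl2. Internal solution: CsCl/EGTA. Holding potential -100 mV, then 100 ms depolarizing steps of 10 mV at 10 s intervals. Compound applied by rapid solution exchange; currents normalized to control; sigmoidal dose-response fits.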

T-type calcium channels = details: read-out: IC50, T-type calcium channels; cited from earlier work
L-type calcium channels = details: read-out: IC50, L-type calcium channels; cited from earlier work
PTZ-induced seizures = experiment: Pentylenetetrazole; assay type: in vivo, mouse; details: 30 mg/Kg; for Inhibition ratio (%) of fatality in PTZ-model of mice: 20-min observation period, 100 minus death ratio; for Latency to fatality (minutes) in PTZ model of mice: first 20 minutes of testing
Procedure, shortened: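 Mice received pentylenetetrazol at 40 mg/kg by intraperitoneal injection; test compound groups were compared with vehicle (2% DMSO in 0.5% hydroxypropyl cellulose), […]. Deaths were recorded within a 20-min cutoff. Inhibition ratio was 100 minus the % of mice that died. Latency to fatality was recorded per mouse as mean ± SEM. Experimenters were blinded.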

[2] = system: pentylenetetrazole-induced seizures; details: 30 mg/Kg; cited from earlier work
[3] = DRG neuron, read-out: Inhibition (%) of T-Cav3.2- channel in DRG neurons

Sequence of T-Cav3.2-channel (O88427 whole entry): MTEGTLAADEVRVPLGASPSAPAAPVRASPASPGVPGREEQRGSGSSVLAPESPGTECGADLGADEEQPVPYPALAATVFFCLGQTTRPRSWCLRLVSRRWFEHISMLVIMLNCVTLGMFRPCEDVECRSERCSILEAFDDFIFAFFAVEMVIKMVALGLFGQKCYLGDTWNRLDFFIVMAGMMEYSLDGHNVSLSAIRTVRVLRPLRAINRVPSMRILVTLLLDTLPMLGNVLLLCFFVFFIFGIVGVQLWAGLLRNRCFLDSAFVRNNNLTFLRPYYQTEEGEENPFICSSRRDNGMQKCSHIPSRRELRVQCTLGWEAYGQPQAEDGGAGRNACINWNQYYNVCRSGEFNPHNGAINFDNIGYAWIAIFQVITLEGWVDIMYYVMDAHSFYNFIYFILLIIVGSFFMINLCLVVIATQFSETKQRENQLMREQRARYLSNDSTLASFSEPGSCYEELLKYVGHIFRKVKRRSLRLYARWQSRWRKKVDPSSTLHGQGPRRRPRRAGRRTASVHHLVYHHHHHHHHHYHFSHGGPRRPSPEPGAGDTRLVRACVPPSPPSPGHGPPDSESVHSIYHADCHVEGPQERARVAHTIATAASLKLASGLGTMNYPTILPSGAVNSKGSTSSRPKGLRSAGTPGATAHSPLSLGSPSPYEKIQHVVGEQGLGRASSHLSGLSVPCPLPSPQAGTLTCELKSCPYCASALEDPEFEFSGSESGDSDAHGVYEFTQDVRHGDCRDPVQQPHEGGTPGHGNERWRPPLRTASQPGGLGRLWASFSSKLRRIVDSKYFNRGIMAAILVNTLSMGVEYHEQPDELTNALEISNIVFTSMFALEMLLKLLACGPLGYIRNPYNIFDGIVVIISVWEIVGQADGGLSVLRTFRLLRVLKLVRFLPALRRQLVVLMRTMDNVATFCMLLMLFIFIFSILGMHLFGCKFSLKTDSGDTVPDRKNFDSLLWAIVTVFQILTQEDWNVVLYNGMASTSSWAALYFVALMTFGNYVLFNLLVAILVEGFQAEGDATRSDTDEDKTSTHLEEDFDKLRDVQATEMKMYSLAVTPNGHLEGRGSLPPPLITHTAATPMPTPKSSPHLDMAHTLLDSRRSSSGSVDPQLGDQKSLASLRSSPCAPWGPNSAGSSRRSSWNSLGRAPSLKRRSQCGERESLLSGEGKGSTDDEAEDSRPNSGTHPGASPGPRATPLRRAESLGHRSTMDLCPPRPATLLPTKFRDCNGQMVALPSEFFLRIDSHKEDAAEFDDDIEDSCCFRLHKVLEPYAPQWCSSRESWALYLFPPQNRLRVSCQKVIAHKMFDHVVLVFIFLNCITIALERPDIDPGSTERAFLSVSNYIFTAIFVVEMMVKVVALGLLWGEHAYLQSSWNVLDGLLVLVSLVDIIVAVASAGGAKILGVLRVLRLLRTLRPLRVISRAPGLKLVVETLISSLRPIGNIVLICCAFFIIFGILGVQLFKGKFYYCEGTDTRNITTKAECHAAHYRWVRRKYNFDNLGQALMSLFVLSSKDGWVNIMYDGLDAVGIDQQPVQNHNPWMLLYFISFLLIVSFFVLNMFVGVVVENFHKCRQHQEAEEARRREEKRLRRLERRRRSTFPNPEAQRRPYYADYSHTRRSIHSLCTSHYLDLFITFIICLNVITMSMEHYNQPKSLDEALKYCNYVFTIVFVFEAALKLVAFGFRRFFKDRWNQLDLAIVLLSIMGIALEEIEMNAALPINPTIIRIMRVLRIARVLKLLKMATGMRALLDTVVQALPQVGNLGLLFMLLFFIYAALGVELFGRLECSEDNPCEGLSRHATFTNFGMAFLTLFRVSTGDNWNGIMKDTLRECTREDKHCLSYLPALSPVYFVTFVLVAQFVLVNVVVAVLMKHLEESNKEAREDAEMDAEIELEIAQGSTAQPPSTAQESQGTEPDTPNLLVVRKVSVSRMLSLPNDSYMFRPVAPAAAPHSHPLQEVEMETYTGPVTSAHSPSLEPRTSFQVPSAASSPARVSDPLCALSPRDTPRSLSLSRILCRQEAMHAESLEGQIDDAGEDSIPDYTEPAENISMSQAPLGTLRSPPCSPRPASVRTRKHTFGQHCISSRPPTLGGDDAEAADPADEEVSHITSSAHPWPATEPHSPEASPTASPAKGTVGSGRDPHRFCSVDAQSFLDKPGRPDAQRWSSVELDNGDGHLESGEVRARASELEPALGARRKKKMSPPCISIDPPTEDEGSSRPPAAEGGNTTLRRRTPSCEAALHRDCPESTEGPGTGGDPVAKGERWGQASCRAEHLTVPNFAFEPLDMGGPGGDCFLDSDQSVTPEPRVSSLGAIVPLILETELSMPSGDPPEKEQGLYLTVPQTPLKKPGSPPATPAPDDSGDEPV
Sequence of Cav3.2 channels expressed in HEK-293 cells (O95180 whole entry): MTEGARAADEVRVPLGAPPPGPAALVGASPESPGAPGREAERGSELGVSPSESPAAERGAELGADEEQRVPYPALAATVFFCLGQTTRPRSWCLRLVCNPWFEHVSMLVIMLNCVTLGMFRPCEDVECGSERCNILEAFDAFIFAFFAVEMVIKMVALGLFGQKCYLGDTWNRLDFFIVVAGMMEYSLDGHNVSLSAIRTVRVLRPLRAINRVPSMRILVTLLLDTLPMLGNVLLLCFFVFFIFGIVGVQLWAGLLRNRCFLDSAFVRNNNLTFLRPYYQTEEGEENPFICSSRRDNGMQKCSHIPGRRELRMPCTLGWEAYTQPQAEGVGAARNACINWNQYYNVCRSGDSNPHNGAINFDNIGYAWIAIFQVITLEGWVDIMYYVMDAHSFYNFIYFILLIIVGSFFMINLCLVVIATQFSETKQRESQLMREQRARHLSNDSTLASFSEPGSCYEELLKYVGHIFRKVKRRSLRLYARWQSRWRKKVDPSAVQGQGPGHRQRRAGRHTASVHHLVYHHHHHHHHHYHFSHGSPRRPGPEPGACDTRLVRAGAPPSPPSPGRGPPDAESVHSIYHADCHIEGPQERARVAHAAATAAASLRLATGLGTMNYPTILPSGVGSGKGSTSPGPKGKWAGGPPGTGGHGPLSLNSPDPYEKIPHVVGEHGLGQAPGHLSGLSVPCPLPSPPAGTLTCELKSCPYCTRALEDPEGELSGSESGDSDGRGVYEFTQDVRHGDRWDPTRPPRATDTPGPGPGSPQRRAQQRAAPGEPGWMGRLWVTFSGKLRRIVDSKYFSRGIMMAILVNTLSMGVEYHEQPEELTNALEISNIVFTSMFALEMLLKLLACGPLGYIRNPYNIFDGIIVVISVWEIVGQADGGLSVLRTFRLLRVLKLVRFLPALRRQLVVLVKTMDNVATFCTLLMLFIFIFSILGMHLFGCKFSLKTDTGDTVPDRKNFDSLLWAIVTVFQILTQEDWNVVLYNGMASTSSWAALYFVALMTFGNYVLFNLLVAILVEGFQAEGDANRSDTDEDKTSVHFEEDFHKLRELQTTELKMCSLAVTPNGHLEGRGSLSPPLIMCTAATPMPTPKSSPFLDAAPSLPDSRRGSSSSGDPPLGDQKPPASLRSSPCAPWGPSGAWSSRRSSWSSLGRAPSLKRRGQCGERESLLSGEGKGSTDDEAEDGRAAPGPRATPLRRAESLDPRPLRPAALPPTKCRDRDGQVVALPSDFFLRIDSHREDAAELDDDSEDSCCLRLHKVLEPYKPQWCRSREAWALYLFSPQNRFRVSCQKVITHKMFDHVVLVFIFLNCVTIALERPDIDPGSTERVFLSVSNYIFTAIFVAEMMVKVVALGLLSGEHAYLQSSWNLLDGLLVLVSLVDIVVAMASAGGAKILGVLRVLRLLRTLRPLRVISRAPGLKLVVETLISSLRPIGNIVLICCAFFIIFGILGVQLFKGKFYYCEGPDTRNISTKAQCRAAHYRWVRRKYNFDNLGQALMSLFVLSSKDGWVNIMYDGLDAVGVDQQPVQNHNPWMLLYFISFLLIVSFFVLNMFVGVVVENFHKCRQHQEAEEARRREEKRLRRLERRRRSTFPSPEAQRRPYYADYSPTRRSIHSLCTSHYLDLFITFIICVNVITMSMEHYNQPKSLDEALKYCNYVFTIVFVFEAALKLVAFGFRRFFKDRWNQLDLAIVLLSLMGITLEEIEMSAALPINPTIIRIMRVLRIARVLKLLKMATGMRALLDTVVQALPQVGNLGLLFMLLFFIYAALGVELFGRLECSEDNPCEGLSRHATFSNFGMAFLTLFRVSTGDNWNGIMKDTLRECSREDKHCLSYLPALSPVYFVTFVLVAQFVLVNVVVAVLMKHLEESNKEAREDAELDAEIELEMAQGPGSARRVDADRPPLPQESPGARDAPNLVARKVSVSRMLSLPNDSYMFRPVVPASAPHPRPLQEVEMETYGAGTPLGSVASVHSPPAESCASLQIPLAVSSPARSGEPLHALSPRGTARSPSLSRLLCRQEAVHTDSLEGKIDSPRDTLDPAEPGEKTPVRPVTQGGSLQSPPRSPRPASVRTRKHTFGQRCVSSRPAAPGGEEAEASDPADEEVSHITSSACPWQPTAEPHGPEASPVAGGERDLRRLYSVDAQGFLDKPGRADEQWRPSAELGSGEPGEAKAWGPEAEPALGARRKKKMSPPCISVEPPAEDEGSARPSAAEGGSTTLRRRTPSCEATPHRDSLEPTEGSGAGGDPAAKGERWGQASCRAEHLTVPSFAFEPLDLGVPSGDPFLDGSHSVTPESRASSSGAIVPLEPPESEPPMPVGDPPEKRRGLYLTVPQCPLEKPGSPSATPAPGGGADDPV

| Structure (SMILES) | inhibition at 1 µM (T-Cav3.2-channel; [3]) | Inhibition (%) of Na- channel in DRG neurons (Na-channel; 1 µM) | Inhibition (%) of K-channel in DRG neurons, IA (rapid inactivating potassium current) (K-channel; 1 µM, IA) | Inhibition (%) of K-channel in DRG neurons, IKd (delayed rectifier potassium current) (K-channel; 1 µM, IKd) | Inhibition ratio (%) of fatality in PTZ-model of mice (PTZ-induced seizures) | Latency to fatality (minutes) in PTZ model of mice (PTZ-induced seizures) | also measured |
| --- | --- | --- | --- | --- | --- | --- | --- |
| O=C(CCc1cccc(Cl)c1)Nc1nnc(-c2ccccc2)o1 [Compound 10, 3-(3-Chlorophenyl)-N-(5-phenyl-1,3,4-oxadiazol-2-yl)propanamide] | 5% | – | – | – | – | – | – |
| O=C(Nc1nnc(-c2ccc(Cl)s2)o1)c1ccccc1 [Compound 8, N-(5-(5-Chlorothiophen-2-yl)-1,3,4-oxadiazol-2-yl)benzamide] | 24.4 ± 9.6% | −71.8 (n=1) % | −18.7% | −28.6% | – | – | – |
| O=C(CN1CCC(C(=O)Nc2nnc(-c3ccc(Cl)s3)o2)CC1)Nc1ccccc1 [Compound 9, 1-((Phenylcarbamoyl)methyl)-N-(5-(5-chlorothiophen-2-yl)-1,3,4-oxadiazol-2-yl)piperidine-4-carboxamide] | 79.5% | – | – | – | – | – | – |
| c1ccc(-c2nnc(N3CCCCC3)o2)cc1 [Compound 12, 1-(5-Phenyl-1,3,4-oxadiazol-2-yl)piperidine] | 44.2 ± 5.6% | 25.7±6.3% | 21.9±8.6% | 31.6±5.5% | – | – | inhibition at 1 µM ([1]; HEK293, read-out: Inhibition (%) of T-Cav3.2- channel in HEK293 cells): 64.6%; IC50 (Na-channel): 2100 nM; IC50 (K-channel; read-out: IC50, K-channel IA in DRG neurons, IA): 19600 nM; IC50 (K-channel; read-out: IC50, K-channel IKd in DRG neurons, IKd): 2600 nM |
| COCC(=O)O[C@]1(CCN(C)CCCc2nc3ccccc3[nH]2)CCc2cc(F)ccc2[C@@H]1C(C)C [Mibefradril] | – | – | – | – | – | – | IC50 (T-type calcium channels): 100 nM; IC50 (L-type calcium channels): 3000 nM |
| O=C(CCc1cccc(Cl)c1)Nc1nnc(-c2ccc(Cl)s2)o1 [Compound 7, 3-(3-Chlorophenyl)-N-(5-(5-chlorothiophen-2-yl)-1,3,4-oxadiazol-2-yl)propanamide] | 20.4 ± 1.9% | – | – | – | 30% and 28.6 (n=7) % | 13.6±1.8 (n=7) minutes | Inhibition (%) of Na- channel in DRG neurons (Na-channel; 3.3 µM): 82.2 (3.3 μM) (n=1) %; Inhibition (%) of K-channel in DRG neurons, IA (rapid inactivating potassium current) (K-channel; 3.3 µM, IA): −26.0%; Inhibition (%) of K-channel in DRG neurons, IKd (delayed rectifier potassium current) (K-channel; 3.3 µM, IKd): −15.6% |
| N#CC1CCN(CC(=O)Nc2nnc(-c3ccccc3)o2)CC1 [Compound 14, 2-(4-Cyanopiperidin-1-yl)-N-(5-phenyl-1,3,4-oxadiazol-2-yl)acetamide] | 69.6 ± 6.2% | −4.7 (n=1) % | 12.9% | 30.0% | 14 (n=7) % | 11.8±2.5 (n=7) minutes | – |
| CC(C)(C)NC(=O)CN1CCC(CNC(=O)c2cc(F)cc(Cl)c2)CC1 [Compound Z944, reference compound] | – | 49.7±6% | 34.5±15.0% | 44.9±17.7% | 33% and 33.3 (n=6) % | 15.2±3.1 (n=6) minutes | Inhibition (%) of T-Cav3.2- channel in HEK293 cells ([1]; 0.25 µM, HEK293 cells): 74.5±7.8 (0.25 µM, in HEK293 cells) (n=6) %; IC50 (Na-channel): 510 nM; Protective effect on seizures, pentylenetetrazole-induced fatality rat model [2]: 33% |
| O=C(Nc1nnc(-c2ccccc2F)o1)c1ccc(Cl)s1 [Compound 15, 5-Chloro-N-(5-(2-fluorophenyl)-1,3,4-oxadiazol-2-yl)thiophene-2-carboxamide] | 60.9% | – | – | – | – | – | – |
| O=C1c2cc(Cl)c(Cl)cc2C(=O)N1c1nnc(-c2ccc(Cl)s2)o1 [Compound 6, 5,6-Dichloro-2-(5-(5-chlorothiophen-2-yl)-1,3,4-oxadiazol-2-yl)isoindoline-1,3-dione] | – | – | – | – | 0% and 0 (n=8) % | 1.9±0.3 (n=8) minutes | inhibition at 3.3 µM (T-Cav3.2-channel; [3]): 9.8%; Inhibition (%) of Na- channel in DRG neurons (Na-channel; 3.3 µM): 100 (3.3 µM) (n=1) %; Inhibition (%) of K-channel in DRG neurons, IA (rapid inactivating potassium current) (K-channel; 3.3 µM, IA): −11.6%; Inhibition (%) of K-channel in DRG neurons, IKd (delayed rectifier potassium current) (K-channel; 3.3 µM, IKd): −17.8% |
| O=C(Nc1nnc(-c2ccccc2)o1)c1ccc(Cl)s1 [Compound 11, 5-Chloro-N-(5-phenyl-1,3,4-oxadiazol-2-yl)thiophene-2-carboxamide] | 50 ± 9.7% | 16.5±8.9 (n=7) % | 18.9±11.8% | 24.1±14.6% | 72.1% and 72.7 (n=11) % | 15.3±2.4 (n=11) minutes | IC50 (T-Cav3.2-channel): 930 nM |
| O=C(CN1CCCCC1)Nc1nnc(-c2ccccc2)o1 [Compound 13, N-(5-Phenyl-1,3,4-oxadiazol-2-yl)-2-(piperidin-1-yl)acetamide] | 55.4 ± 28.7% | −2.7 (n=1) % | 19.9% | 36.5% | 0 (n=7) % | 3.7±1.8 (n=7) minutes | – |
